Measurements pooled from the literature.
Compare with care: the assays were run in different laboratories.
Target: Calcium/calmodulin-dependent protein kinase type II subunit delta (CAMK2D, Homo sapiens, UniProt Q13557)

| SMILES | read-out | technique | concentration | remaining binding [%] |
| --- | --- | --- | --- | --- |
| CN(C)c1nccc(-c2cnn3ncccc23)n1 | binding |  | 1 µM | 100 |
| CNC(=O)[C@@H]1CC[C@@H](n2c(-c3ccc4cnccc4c3)nc3ccc(C(=O)NCc4cccc(C(N)=O)c4)cc32)C1 | binding | competition with immobilised ligand | 1 µM | 87 |
| C[C@@H]1CCN(c2nccc(-c3cnn4ncccc34)n2)C1 | binding |  | 1 µM | 100 |
| C[C@H](c1cccc(C#N)c1)n1cc(Cl)cc(C(N)=O)c1=N | cell-free assay | competition with immobilised ligand | 1 µM | 100 |
| C=CC(=O)N1CCC(C(=O)NCC(=O)N2CCN(c3nc(-c4cnc(N)nc4C(F)F)nc(N4CCOCC4)n3)CC2)CC1 | binding | competition with immobilised ligand | 1 µM | 100 |
| Cc1cnn2ncc(-c3ccnc(N(C)C)n3)c2c1 | binding |  | 1 µM | 78 |
| C[C@@H](c1ccc(-n2cnc3c(N)ncnc32)cc1)N1CCc2nn(C)c(Cc3ccccc3)c2C1=O | binding | competition with immobilised ligand | 0.1 µM | 93 |
| COc1ccc2cc(OCC3(C(=O)O)CN(C(=O)c4ccc(F)cc4)C3)ccc2c1 | cell-free assay | competition with immobilised ligand | 1 µM | 100 |
| CN(CCCC(F)(F)F)c1nccc(-c2cnn3ncccc23)n1 | binding |  | 1 µM | 100 |
| FC(F)(F)Oc1cccc(-c2cnc3ccc(-c4ccncc4)nn23)c1 | cell-free assay | competition with immobilised ligand | 5 µM | 33 |
| N[C@@H]1CCN(c2nccc(-c3cnn4ncccc34)n2)C1 | binding |  | 1 µM | 100 |
| O=C(c1ccc(Nc2ncc(Cl)c(-c3ccc(Cl)s3)n2)cc1)N1CCC(N2CCCC2)CC1 | binding | competition with immobilised ligand | 1 µM | 75 |
| CCc1ccccc1C(=O)Nc1n[nH]c2c(C)c(F)c(C3C(C#N)=C(C)N(C)C(C)=C3C#N)cc12 | cell-free assay | competition with immobilised ligand | 1 µM | 78 |
| O=C(NCCCN1CCOCC1)c1ccc(Nc2ncc(Cl)c(-c3ccc(Cl)s3)n2)cc1 | binding | competition with immobilised ligand | 1 µM | 83 |
| O=c1nc(-c2ccccn2)sc2ccccc12 | cell-free assay | competition with immobilised ligand | 1 µM | 90 |
| O=C(c1ccc(Nc2ncc(Cl)c(-c3cc4ccccc4s3)n2)cc1)N1CCC(N2CCCC2)CC1 | binding | competition with immobilised ligand | 1 µM | 80 |
| CCS(=O)(=O)c1cc2cc(C[C@](O)(CC(C)(C)c3ccc(F)cc3C(N)=O)C(F)(F)F)[nH]c2cn1 | cell-free assay | competition with immobilised ligand | 1 µM | 100 |
| O=C(Nc1c[nH]nc1C(=O)NC1CCNCC1)c1cc(F)cc(F)c1 | binding | competition with immobilised ligand | 1 µM | 100 |
| CN(C)c1nccc(-c2cnc3ncccn23)n1 | binding |  | 1 µM | 100 |
| CCN1CCN(Cc2ccc(C(=O)Nc3ccc(C)c(Oc4ccc5c(c4)CC(=O)N5)c3)cc2C(F)(F)F)CC1 | binding | competition with immobilised ligand | 1 µM | 100 |
| CNC(=O)Nc1ccc2c(c1)CC[C@@]21OC(=O)N(CC(=O)N(Cc2ccc(F)cc2)[C@@H](C)C(F)(F)F)C1=O | cell-free assay | competition with immobilised ligand | 1 µM | 91 |
| c1cncc(-c2cccc(Nc3nccc(NC4CCCCC4)n3)c2)c1 | binding | competition with immobilised ligand | 10 µM | 92 |
